# Source: ChEMBL document CHEMBL1140930 (J Med Chem, 2009)
# Columns and labels:
# [1] = Antiproliferative activity against human KB/HeLa cells by XTT assay; format: functional, cell-based
# Outline: (§1)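 XTT metabolic read-out. Cells seeded at 1 × 10³–8 × 10⁴ cells/well for logarithmic growth and exposed to graded concentrations for 48 h. At least two replicates. IC50 from nonlinear regression of dose-response curves. LT12/MDR: rat LT12 with ectopic human MDR-1. L1210/VCR: MDR-1 expressing, MRP-1 negative.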
# SF-268 = assay: Antiproliferative activity against human SF268 cells by XTT assay; format: functional, cell-based; outline: as §1
# NCI-H460 = assay: Antiproliferative activity against human NCI-H460 cells by XTT assay; format: functional, cell-based; outline: as §1
# RKO [2] = assay: Antiproliferative activity against human RKO cells by XTT assay; format: functional, cell-based
# Outline: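 RKO colon cells with ecdysone-inducible p27Kip1. Day 1: plated with or without 3 µM ponasterone A for 24 h, giving G1 arrest when induced (2 × 10⁴ cells/well induced; 6 × 10³ not induced). Day 2: compound added (DMSO control) for 48 h at 37 °C, then standard XTT. At least duplicate. IC50 by nonlinear regression.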
# RKO [3] = assay: Antiproliferative activity against human RKO cells containing ecdysone-inducible expression vector of p27kipl by XTT assay; format: functional, cell-based
# Outline: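 RKO cells carried an ecdysone-inducible p27Kip1 vector and were tested with and without induction. On day 1 they were plated with or without 3 µM ponasterone A, which gives G1 arrest, at 2 × 10⁴ cells/well induced or 6 × 10³ not induced, then held 24 h at 37 °C. Compound was then added for 48 h at 37 °C, followed by a standard XTT assay. IC50 came from nonlinear regression, n ≥ 2.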
# [4] = Antiproliferative activity against rat LT12 cells after 48 hrs by XTT assay; format: functional, cell-based; details: LT12, 48 h
# Outline: (§2)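 XTT metabolic-activity read-out of proliferation. Cells were seeded at 1 × 10³-8 × 10⁴ cells/well for logarithmic growth and exposed to a range of compound concentrations for 48 h. IC50 came from nonlinear regression of dose-response curves, with at least two replicates. The P388/Adr subline was doxorubicin-selected with elevated MDR-1.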
# [5] = Antiproliferative activity against rat LT12 cells ectopic expression of human MDR1 after 48 hrs by XTT assay; format: functional, cell-based; details: LT12, 48 h; outline: as §1
# L1210 [6] = assay: Antiproliferative activity against mouse L1210 cells after 48 hrs by XTT assay; format: functional, cell-based; details: L1210, 48 h; outline: as §2
# L1210 [7] = assay: Antiproliferative activity against vincristine-resistance MRP1 negative mouse L1210 cells expressing human MDR1 after 48 hrs by XTT assay; format: functional, cell-based; details: L1210, 48 h; outline: as §1
# P388 [8] = assay: Antiproliferative activity against mouse P388 cells after 48 hrs by XTT assay; format: functional, cell-based; details: P388, 48 h; outline: as §2
# P388 [9] = assay: Antiproliferative activity against doxorubicin-resistant mouse P388 cells expressing MDR1 protein after 48 hrs by XTT assay; format: functional, cell-based; details: P388, 48 h; outline: as §2
# K562 = assay: Antiproliferative activity against human K562 cells after 48 hrs; format: functional, cell-based; details: K562, 48 h
# Outline: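 K562 cells (RPMI 1640, 10% FBS, 37 °C, 5% CO2) plated at 2 × 10⁵ cells/mL. Compounds dissolved in DMSO/methanol 1:1, vehicle 0.5%. Cells counted in a Neubauer chamber after 48 h and expressed as % of untreated control. Triplicate wells, three experiments. IC50 from nonlinear regression.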
# Tubulin [10] = molecular target: T1, Tubulin (Sus scrofa, UniProt P02554+P02550); assay: Inhibition of pig brain tubulin polymerization after 30 mins by turbidimetric assay
# Outline: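 Microtubule protein from porcine brain (80–90% tubulin, 10–20% MAPs), purified by two disassembly/reassembly cycles. Assay buffer: 20 mM PIPES pH 6.8, 80 mM NaCl, 0.5 mM MgCl2, 1 mM EGTA, 1 mM DTT. Protein at 1.2 mg/mL with 0.6 mM GTP final, 1% DMSO final, 37 °C.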
# SK-OV-3 = assay: Antiproliferative activity against human SKOV3 cells by XTT assay; format: functional, cell-based; outline: as §2
# [11] = Cell cycle arrest in human KB/HeLa cells assessed as G2/M phase accumulation after 24 hrs by FACS analysis; format: functional, cell-based
# Outline: (§3)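 Subconfluent KB/HeLa cells exposed to a range of compound concentrations for 24 h at 37 °C, then detached and fixed in 70% ethanol. DNA stained with propidium iodide after RNase digestion and measured by flow cytometry. Cell-cycle phase fractions taken from cell cycle analysis software. At least two replicates.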
# [12] = Cell cycle arrest in human KB/HeLa cells assessed as S phase accumulation at 0.1 nM after 24 hrs by FACS analysis; format: functional, cell-based; outline: as §3
# [13] = Cell cycle arrest in human KB/HeLa cells assessed as G2/M phase accumulation at 0.1 nM after 24 hrs by FACS analysis; format: functional, cell-based; outline: as §3
# [14] = Cell cycle arrest in human KB/HeLa cells assessed as G1 phase accumulation at 0.1 nM after 24 hrs by FACS analysis; format: functional, cell-based; outline: as §3
# [15] = Cell cycle arrest in human KB/HeLa cells assessed as S phase accumulation at 0.3 nM after 24 hrs by FACS analysis; format: functional, cell-based; outline: as §3
# [16] = Cell cycle arrest in human KB/HeLa cells assessed as G2/M phase accumulation at 0.3 nM after 24 hrs by FACS analysis; format: functional, cell-based; outline: as §3
# [17] = Cell cycle arrest in human KB/HeLa cells assessed as G1 phase accumulation at 0.3 nM after 24 hrs by FACS analysis; format: functional, cell-based; outline: as §3
# [18] = Cell cycle arrest in human KB/HeLa cells assessed as S phase accumulation at 1 nM after 24 hrs by FACS analysis; format: functional, cell-based; outline: as §3
# [19] = Cell cycle arrest in human KB/HeLa cells assessed as G2/M phase accumulation at 1 nM after 24 hrs by FACS analysis; format: functional, cell-based; outline: as §3
# [20] = Cell cycle arrest in human KB/HeLa cells assessed as G1 phase accumulation at 1 nM after 24 hrs by FACS analysis; format: functional, cell-based; outline: as §3
# [21] = Cell cycle arrest in human KB/HeLa cells assessed as S phase accumulation at 3.16 nM after 24 hrs by FACS analysis; format: functional, cell-based; outline: as §3
# [22] = Cell cycle arrest in human KB/HeLa cells assessed as G2/M phase accumulation at 3.16 nM after 24 hrs by FACS analysis; format: functional, cell-based; outline: as §3
# [23] = Cell cycle arrest in human KB/HeLa cells assessed as G1 phase accumulation at 3.16 nM after 24 hrs by FACS analysis; format: functional, cell-based; outline: as §3
# [24] = Cell cycle arrest in human KB/HeLa cells assessed as S phase accumulation at 10 nM after 24 hrs by FACS analysis; format: functional, cell-based; outline: as §3
# [25] = Cell cycle arrest in human KB/HeLa cells assessed as G2/M phase accumulation at 10 nM after 24 hrs by FACS analysis; format: functional, cell-based; outline: as §3
# [26] = Cell cycle arrest in human KB/HeLa cells assessed as G1 phase accumulation at 10 nM after 24 hrs by FACS analysis; format: functional, cell-based; outline: as §3
# [27] = Cell cycle arrest in human KB/HeLa cells assessed as S phase accumulation at 31.6 nM after 24 hrs by FACS analysis; format: functional, cell-based; outline: as §3
# [28] = Cell cycle arrest in human KB/HeLa cells assessed as G2/M phase accumulation at 31.6 nM after 24 hrs by FACS analysis; format: functional, cell-based; outline: as §3
# [29] = Cell cycle arrest in human KB/HeLa cells assessed as G1 phase accumulation at 31.6 nM after 24 hrs by FACS analysis; format: functional, cell-based; outline: as §3
# [30] = Cell cycle arrest in human KB/HeLa cells assessed as S phase accumulation at 100 nM after 24 hrs by FACS analysis; format: functional, cell-based; outline: as §3
# [31] = Cell cycle arrest in human KB/HeLa cells assessed as G2/M phase accumulation at 100 nM after 24 hrs by FACS analysis; format: functional, cell-based; outline: as §3
# [32] = Cell cycle arrest in human KB/HeLa cells assessed as G1 phase accumulation at 100 nM after 24 hrs by FACS analysis; format: functional, cell-based; outline: as §3
# [33] = Cell cycle arrest in human KB/HeLa cells assessed as S phase accumulation at 316 nM after 24 hrs by FACS analysis; format: functional, cell-based; outline: as §3
# [34] = Cell cycle arrest in human KB/HeLa cells assessed as G2/M phase accumulation at 316 nM after 24 hrs by FACS analysis; format: functional, cell-based; outline: as §3
# [35] = Cell cycle arrest in human KB/HeLa cells assessed as G1 phase accumulation at 316 nM after 24 hrs by FACS analysis; format: functional, cell-based; outline: as §3
# [36] = Cell cycle arrest in human KB/HeLa cells assessed as S phase accumulation at 1000 nM after 24 hrs by FACS analysis; format: functional, cell-based; outline: as §3
# [37] = Cell cycle arrest in human KB/HeLa cells assessed as G2/M phase accumulation at 1000 nM after 24 hrs by FACS analysis; format: functional, cell-based; outline: as §3
# [38] = Cell cycle arrest in human KB/HeLa cells assessed as G1 phase accumulation at 1000 nM after 24 hrs by FACS analysis; format: functional, cell-based; outline: as §3
# Tubulin [39] = molecular target: T1, Tubulin; assay: Displacement of [3H]Colchicine from pig biotinylated tubulin after 2 hrs by SPA; format: protein assay
# Tubulin [40] = molecular target: T1, Tubulin; assay: Displacement of [3H]paclitaxel from pig biotinylated tubulin after 2 hrs by SPA; format: protein assay
smiles,measurement,setting,value
COc1ccc(C(=O)C=C2c3ccccc3C(=O)c3ccccc32)cc1OC,IC50,[1],1080 nM
same,IC50,SF-268,2700 nM
same,IC50,NCI-H460,1400 nM
same,IC50,RKO [2],510 nM
same,IC50,RKO [3],> 9 µM
same,IC50,[4],370 nM
same,IC50,[5],440 nM
same,IC50,L1210 [6],970 nM
same,IC50,L1210 [7],970 nM
same,IC50,P388 [8],900 nM
same,IC50,P388 [9],1100 nM
same,IC50,K562,1300 nM
same,IC50,Tubulin [10],6 µM
COc1ccc(C(=O)C=C2c3ccccc3C(=O)c3ccccc32)cc1,IC50,[1],60 nM
same,IC50,SK-OV-3,60 nM
same,IC50,SF-268,60 nM
same,IC50,NCI-H460,70 nM
same,IC50,RKO [2],80 nM
same,IC50,RKO [3],> 9 µM
same,IC50,[4],50 nM
same,IC50,[5],50 nM
same,IC50,L1210 [6],50 nM
same,IC50,L1210 [7],50 nM
same,IC50,P388 [8],40 nM
same,IC50,P388 [9],50 nM
same,EC50,[11],90 nM
same,Activity,[12],26.1%
same,Activity,[13],13.2%
same,Activity,[14],60.7%
same,Activity,[15],27.1%
same,Activity,[16],10.8%
same,Activity,[17],62.1%
same,Activity,[18],26.1%
same,Activity,[19],11.6%
same,Activity,[20],62.3%
same,Activity,[21],26.2%
same,Activity,[22],11.8%
same,Activity,[23],62%
same,Activity,[24],26%
same,Activity,[25],11.3%
same,Activity,[26],62.7%
same,Activity,[27],34.1%
same,Activity,[28],8.4%
same,Activity,[29],57.5%
same,Activity,[30],16.7%
same,Activity,[31],74.9%
same,Activity,[32],8.4%
same,Activity,[33],6.2%
same,Activity,[34],92.8%
same,Activity,[35],1%
same,Activity,[36],9.2%
same,Activity,[37],88.5%
same,Activity,[38],2.3%
same,IC50,Tubulin [39],0.4 µM
same,IC50,Tubulin [40],> 100 µM
same,IC50,K562,70 nM
same,IC50,Tubulin [10],0.52 µM
CC[C@]1(O)C[C@H]2CN(CCc3c([nH]c4ccccc34)[C@@](C(=O)OC)(c3cc4c(cc3OC)N(C=O)[C@H]3[C@@](O)(C(=O)OC)[C@H](OC(C)=O)[C@]5(CC)C=CCN6CC[C@]43[C@@H]65)C2)C1 [VINCRISTINE],EC50,[11],2.4 nM
same,Activity,[12],27.7%
same,Activity,[13],11.1%
same,Activity,[14],61.2%
same,Activity,[15],24%
same,Activity,[16],11.7%
same,Activity,[17],64.5%
same,Activity,[18],28.3%
same,Activity,[19],17.2%
same,Activity,[20],53.7%
same,Activity,[21],26%
same,Activity,[22],65.8%
same,Activity,[23],6.5%
same,Activity,[24],6.5%
same,Activity,[25],13.1%
same,Activity,[26],86.7%
same,Activity,[27],0.5%
same,Activity,[28],7.2%
same,Activity,[29],92.6%
same,Activity,[30],1%
same,Activity,[31],4.8%
same,Activity,[32],95.1%
same,Activity,[33],0.2%
same,Activity,[34],5.9%
same,Activity,[35],93.8%
